In the library only some 2.9% were active in any assay of this set; here they are far more common.
MIN6 prolif = inducers of MIN6 beta-cell proliferation, primary screen, ATP luminescence, uHTS; MIN6 cells proliferation, ATPlite luminescence, 48 h; cells starved in 0.2% serum; 100% = growth in 10% serum; proliferation, % at 10 µM; hit rate 0.29% among 330,000; AID 2380, 2010;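 active means compounds whose signal lies at least 3.5 SD above the mean of all wells on their plate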;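 further: 0% = DMSO-treated cells in low-serum medium and 100% = 10% serum control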
iPSC survival up = enhancers of single-cell hiPSC survival, primary screen, ATPlite luminescence | 100% = ROCK inhibitor wells, 0% = DMSO | survival enhancement, % at 20 µM | hit rate 0.044% among 360,000; in the data active means survival enhancement above about 18%;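 further: cells exposed to compounds for 16 hours before the ATP read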
PG9 binder = binders of HIV-1 gp120 antibody PG9, primary screen, biochemical, TR-FRET. hit rate 0.43% among 360,000. TR-FRET gp120-PG9 antibody binding. inhibition, % at 6.7 µM; in the data active means inhibition above about 8.5%
Rev-erbA mod = modulators of Rev-erb alpha DNA binding, primary screen, biochemical, FITC-DNA, fluorescence polarization, uHTS; Nuclear receptor subfamily 1 group D member 1 (Homo sapiens), P20393; Rev-erbα–FITC-DNA binding, 90 min; activity, % at 10 µM; hit rate 0.79% among 370,000; AID 1259318, 2017;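 active means activity above about 14%, limit read from the data; passing the limit was not always enough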;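 further: 0% = DMSO wells with 35 nM protein and 100% = DMSO wells with 750 nM protein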
Target sequence (P20393 whole entry, looked up): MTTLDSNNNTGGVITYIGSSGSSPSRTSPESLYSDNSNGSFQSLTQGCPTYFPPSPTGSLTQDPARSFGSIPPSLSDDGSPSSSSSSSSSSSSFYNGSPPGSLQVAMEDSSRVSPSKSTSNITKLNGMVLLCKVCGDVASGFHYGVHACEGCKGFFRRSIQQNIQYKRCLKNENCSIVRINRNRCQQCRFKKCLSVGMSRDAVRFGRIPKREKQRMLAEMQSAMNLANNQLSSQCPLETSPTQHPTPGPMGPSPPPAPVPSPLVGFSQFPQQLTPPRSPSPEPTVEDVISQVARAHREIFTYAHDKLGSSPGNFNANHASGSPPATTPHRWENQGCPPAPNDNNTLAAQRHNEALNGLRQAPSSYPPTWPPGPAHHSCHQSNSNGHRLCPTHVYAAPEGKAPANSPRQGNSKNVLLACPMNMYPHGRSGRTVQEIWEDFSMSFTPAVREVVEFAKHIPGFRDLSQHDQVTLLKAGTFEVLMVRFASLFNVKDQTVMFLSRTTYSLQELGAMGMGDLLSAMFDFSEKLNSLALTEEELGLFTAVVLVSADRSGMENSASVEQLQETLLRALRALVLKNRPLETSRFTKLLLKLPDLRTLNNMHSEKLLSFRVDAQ
T cruzi inh = inhibitors of intracellular T. cruzi growth, primary screen, luminescence, NIH3T3 host cells; inhibition, % (no concentration beside the values); hit rate 1.4% among 300,000; AID 1885, 2009; T. cruzi beta-gal in NIH3T3, 90 h;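 active means mean inhibition across valid replicates above about 55%, limit read from the data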;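 further: signal also drops with host cell toxicity which is not excluded here; 0% = plate median of DMSO wells and 100% = zero luminescence signal; higher percent means less beta-gal luminescence so fewer parasites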
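System: NIH/3T3 fibroblasts plus reporter T. cruzi. Medium: DMEM plus 2% FBS. Probe or stimulus: 5000 reporter trypomastigotes per well. Compound: single 50 nL compound addition per well in DMSO. Incubation: co-culture of at least 90 h after 3 h attachment. Detection: GalScreen β-gal luminescence, detergent lysis, 60 min. Evaluation: parasite load inhibition, %.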
TAG inh = inhibitors of triacylglycerol accumulation, primary screen, cell-based, uHTS, fluorescence, H9c2 | inhibition, % at 12.5 µM | H9c2 cells, Nile Red lipid (TAG) fluorescence; cells loaded with 200 µM oleic acid | hit rate 0.66% among 230,000;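 active means pattern-corrected inhibition of lipid staining of at least 50% with the nuclear-stain viability signal not falling by more than 50%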;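 further: 0% = DMSO wells and 100% = triacsin C control wells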
NR1D1 mod conf = modulators of Rev-erb alpha DNA binding, confirmation, biochemical, FITC-DNA, fluorescence polarization, single point | shares compounds with Rev-erbA mod | 90 min | activation, % at 25 µM | hit rate 61% among 3,000 | AID 1259319, 2017;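 active means activation at or above a set limit, or at least 3 SD above the negative control mean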;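 further: 0% = 35 nM protein with DMSO and 100% = 750 nM protein high control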
RORg DNA counter = modulation of RORgamma DNA binding, dose response, counter-screen for Rev-erb alpha modulator project, biochemical, fluorescence polarization, FITC-DNA | IC50, µM | purified RORgamma protein-FITC-DNA binding | hit rate 8% among 910 | shares compounds with Rev-erbA mod;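 active means Compounds whose fitted half-maximal concentration for disrupting protein-DNA binding is below 10 micromolar; the record names Rev-erb in its text, so the target is in doubt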
* marks the source's active call; other numbers are inactive results.

Results for O=C(Oc1ccc([N+](=O)[O-])cc1)O[C@H]1CC[C@@]23CCCN2C(=O)CCC[C@H]3C1 ?
Rev-erbA mod: -4

Results for COC(=O)c1cc(Nc2cc(C)c3c(O)cccc3n2)cc(C(=O)OC)c1 ?
MIN6 prolif: -2; iPSC survival up: -1; PG9 binder: -3; Rev-erbA mod: 2; T cruzi inh: 15; TAG inh: 15

What do the screens show for `O=C(O)c1ccccc1C(=O)Nc1ccc(-c2csc(-c3ccccc3)n2)cc1`?
iPSC survival up: 6; PG9 binder: -4; Rev-erbA mod: -3; T cruzi inh: -8; TAG inh: -6

How did CCN(CC)c1ccc(/C=C/c2cccc[n+]2C)c(OC)c1 do in these assays?
MIN6 prolif: -4; iPSC survival up: 0; PG9 binder: -28; Rev-erbA mod: 53*; T cruzi inh: 66*; NR1D1 mod conf: 56*; RORg DNA counter: >40

How did COc1ccc(-c2ccc(C#N)c(SCC(=O)Nc3sc4c(c3C#N)CCC4)n2)cc1OC do in these assays?
MIN6 prolif: -6; iPSC survival up: -2; PG9 binder: 0; Rev-erbA mod: 40*; T cruzi inh: 10; TAG inh: 19; NR1D1 mod conf: 24*

What do the screens show for `COc1ccc(Br)cc1/C=N/NC(=O)c1cc(Br)ccc1O`?
MIN6 prolif: -5; T cruzi inh: -23

How did COc1ccccc1OCC(O)Cn1c(=N)n(Cc2ccccc2)c2ccccc21 (stereo unspecified) do in these assays?
MIN6 prolif: -5; iPSC survival up: -2; PG9 binder: 1; Rev-erbA mod: 1; T cruzi inh: 37

Results for Cc1oc(-c2ccc(Cl)cc2)nc1CN1CCC(C(=O)NCCCN2CCOCC2)CC1 ?
MIN6 prolif: -5; iPSC survival up: -4; PG9 binder: 0; Rev-erbA mod: -4; T cruzi inh: 26; TAG inh: 7

What do the screens show for `Cc1ccc(-c2nn3c(C)nnc3s2)cc1NC(=O)c1ccc(-c2ccc(Cl)cc2Cl)o1`?
MIN6 prolif: -5; iPSC survival up: 1; PG9 binder: 1; Rev-erbA mod: 124*; NR1D1 mod conf: 186*; RORg DNA counter: inactive

What do the screens show for `COc1ccc(-c2csc3ncnc(N4CCN(S(=O)(=O)c5cccc(Br)c5)CC4)c23)cc1`?
MIN6 prolif: -1; iPSC survival up: 0; PG9 binder: 7; Rev-erbA mod: 16*; T cruzi inh: 62*; TAG inh: 4; NR1D1 mod conf: 18*

How did CSc1nnc(N2C(=O)C(O)=C(C(=O)c3ccco3)C2c2cccc(Cl)c2)s1 (stereo unspecified) do in these assays?
iPSC survival up: 0; PG9 binder: 0; Rev-erbA mod: 31*; T cruzi inh: -15; NR1D1 mod conf: 29*; RORg DNA counter: >40

Results for CCOC(=O)c1nn(-c2ccc(F)cc2)c(=O)cc1OCC(=O)Nc1ccc(OCC)cc1 ?
MIN6 prolif: 1; iPSC survival up: 0; PG9 binder: -1; Rev-erbA mod: 19*; T cruzi inh: 7; TAG inh: -1; NR1D1 mod conf: -14

What do the screens show for `CCCCOC(=O)CSc1nc(N)c(C#N)c(-c2ccc(OC)cc2)c1C#N`?
MIN6 prolif: 0; iPSC survival up: 2; PG9 binder: -1; Rev-erbA mod: 53*; T cruzi inh: -5; TAG inh: 23; NR1D1 mod conf: 28*

How did COc1ccc(NC(=O)Cn2c(=O)n(-c3ccccc3)c(=O)c3sccc32)c(OC)c1 do in these assays?
MIN6 prolif: -2; iPSC survival up: 0; PG9 binder: 2; Rev-erbA mod: -5; T cruzi inh: -6; TAG inh: -1

How did COCCCn1c(SCC(=O)c2ccccc2)nc2ccccc2c1=O do in these assays?
MIN6 prolif: 4; iPSC survival up: 0; PG9 binder: -1; Rev-erbA mod: 3; T cruzi inh: 14; TAG inh: -9

How did COc1nc(-c2ccccc2)ccc1-c1noc(-c2ccccc2F)n1 do in these assays?
MIN6 prolif: -3; iPSC survival up: -1; PG9 binder: 1; Rev-erbA mod: 29*; T cruzi inh: -3; TAG inh: -11; NR1D1 mod conf: 17

How did O=C(NC1CCS(=O)(=O)C1)c1c(NC(=O)C2COc3ccccc3O2)sc2c1CCCC2 (stereo unspecified) do in these assays?
MIN6 prolif: -3; iPSC survival up: -2; PG9 binder: 1; Rev-erbA mod: 3; T cruzi inh: 28; TAG inh: 19

What do the screens show for `CN(CC(=O)Nc1cccc(F)c1)C(=O)c1ccc(-c2cccc(C(F)(F)F)c2)o1`?
MIN6 prolif: -7; iPSC survival up: 1; PG9 binder: -2; Rev-erbA mod: -1; T cruzi inh: 14; TAG inh: -4

What do the screens show for `CCN1C(=O)/C(=C\N2CCN(c3ccc(F)cc3)CC2)SC1=S`?
MIN6 prolif: -4; iPSC survival up: 4; PG9 binder: 4; Rev-erbA mod: 213*; T cruzi inh: 12; NR1D1 mod conf: 251*; RORg DNA counter: inactive

Results for COc1ccc(C(=O)Nc2cc(OC)c(Cl)cc2Cl)cc1 ?
MIN6 prolif: 0; iPSC survival up: 1; PG9 binder: -1; Rev-erbA mod: 1; T cruzi inh: -4; TAG inh: -15

What do the screens show for `CCCCN1C(=O)/C(=C2/Sc3ccccc3N2C)S/C1=N\c1ncn[nH]1`?
MIN6 prolif: -5; iPSC survival up: 0; PG9 binder: -2; Rev-erbA mod: 72*; T cruzi inh: 39; TAG inh: 15; NR1D1 mod conf: 1

Results for CCOc1ccc(NC(=O)c2ccc3c(SCC(=O)O)c4c(nc3c2)CCCC4)cc1 ?
MIN6 prolif: -3; iPSC survival up: 2; PG9 binder: 1; Rev-erbA mod: -4; T cruzi inh: 10; TAG inh: -2
